Source: ChEMBL document CHEMBL4411297, “Discovery, synthesis and anti-atherosclerotic activities of a novel selective sphingomyelin synthase 2 inhibitor” (Eur J Med Chem, 2019)

Key:
[1] = biological target: T1, Phosphatidylcholine:ceramide cholinephosphotransferase 2 (Homo sapiens) (UniProt Q8NHU3); assay: (§1) Inhibition of purified SMS2 (unknown origin) using C6-NBD-Ceramide and DMPC as substrates preincubated for 5 mins followed by substrate addition and measured after 30 mins by TLC or HPLC method
T1 sequence (whole entry): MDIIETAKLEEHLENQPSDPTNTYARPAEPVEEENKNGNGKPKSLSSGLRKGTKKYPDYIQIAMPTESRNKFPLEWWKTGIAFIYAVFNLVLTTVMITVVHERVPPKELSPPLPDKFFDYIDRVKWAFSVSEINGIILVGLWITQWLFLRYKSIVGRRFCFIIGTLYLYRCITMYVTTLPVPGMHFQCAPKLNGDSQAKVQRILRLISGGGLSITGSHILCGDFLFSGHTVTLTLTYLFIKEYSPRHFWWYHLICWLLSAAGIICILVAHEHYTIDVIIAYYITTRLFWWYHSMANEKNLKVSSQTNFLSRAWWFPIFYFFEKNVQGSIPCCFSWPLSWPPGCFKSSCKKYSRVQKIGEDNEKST
Outline: (§2)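 Purified SMS1 or SMS2 in DDM detergent buffer; inhibitor in DMSO pre-incubated 5 min at room temperature, then C6-NBD-ceramide and DMPC added, 30 min at 37 °C; ethanol quench, TLC or HPLC read-out. Activity expressed as percent of no-inhibitor vehicle; IC50 from ten (SMS1) or eight (SMS2) concentrations, mean ± SD, n = 3.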

[2] = biological target: T2, Phosphatidylcholine:ceramide cholinephosphotransferase 2 (Homo sapiens, UniProt Q8NHU3); assay: as §1; outline: as §2
T2 sequence (Q8NHU3 whole entry): T1 sequence (whole entry)

[3] = biological target: T3, Phosphatidylcholine:ceramide cholinephosphotransferase 1 (Homo sapiens) (UniProt Q86VZ5); assay: (§3) Inhibition of purified SMS1 (unknown origin) using C6-NBD-Ceramide and DMPC as substrates preincubated for 5 mins followed by substrate addition and measured after 30 mins by TLC or HPLC method; outline: as §2
T3 sequence (whole entry): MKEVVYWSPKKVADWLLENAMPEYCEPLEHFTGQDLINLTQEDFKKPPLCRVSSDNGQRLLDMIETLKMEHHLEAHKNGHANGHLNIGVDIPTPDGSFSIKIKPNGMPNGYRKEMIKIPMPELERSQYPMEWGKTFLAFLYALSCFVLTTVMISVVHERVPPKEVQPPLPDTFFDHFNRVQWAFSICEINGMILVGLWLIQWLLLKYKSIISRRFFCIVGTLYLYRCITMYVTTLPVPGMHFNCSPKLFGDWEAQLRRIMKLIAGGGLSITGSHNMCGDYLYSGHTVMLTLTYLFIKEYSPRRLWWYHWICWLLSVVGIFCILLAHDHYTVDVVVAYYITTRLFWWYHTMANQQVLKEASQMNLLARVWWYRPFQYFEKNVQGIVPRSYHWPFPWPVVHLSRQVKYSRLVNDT

[4] = biological target: T4, Phosphatidylcholine:ceramide cholinephosphotransferase 1 (Homo sapiens, UniProt Q86VZ5); assay: as §3; outline: as §2
T4 sequence (Q86VZ5 whole entry): T3 sequence (whole entry)

[5] = AUC (0 to infinity) in C57BL/6J mouse at 50 mg/kg/day, ig by HPLC-MS/MS analysis; assay type: ADME, organism-based; parameters: dose 50 mg/kg/day, time infinity, route intragastric; settings: in vivo, po
Outline: (§4)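 Male C57BL/6J mice, six to eight weeks old, about 20 g, fasted 12 h with free water. Given a single intragastric dose of 25, 50 or 100 mg/kg in 10% DMSO/30% PEG-100/0.9% NaCl. Blood taken retro-orbitally at 5 min to 8 h. Plasma protein-precipitated with methanol plus internal standard, then HPLC-MS/MS on a C18 column. Noncompartmental analysis, n = 6.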

[6] = Tmax in C57BL/6J mouse at 50 mg/kg/day, ig by HPLC-MS/MS analysis; assay type: ADME, organism-based; settings: in vivo, po
Outline: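 Male C57BL/6J mice (6–8 weeks, ~20 g), fasted 12 h, given a single intragastric dose of 25, 50 or 100 mg/kg in 10% DMSO/30% PEG/0.9% NaCl. Retro-orbital blood at 5 min to 8 h; plasma protein-precipitated with methanol plus internal standard, assayed by LC-MS/MS; noncompartmental analysis. Mean ± SD, n = 6.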

[7] = Apparent volume of distribution during terminal phase in C57BL/6J mouse at 50 mg/kg/day, ig by HPLC-MS/MS analysis; assay type: ADME, organism-based; settings: in vivo, po, read-out: Vz/F; outline: as §4
Mus musculus [8] = assay: Effect on plasma ALT level in apoE knockout mouse fed with western-type diet at 12.5 to 40 mg/kg/day, ig for 7 weeks; assay type: ADME, organism-based; settings: in vivo, po, 1176 h
Outline: (§5)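 ApoE KO mice on Western-type diet, dosed by gavage at 12.5 or 40 mg/kg/day for 7 weeks, n = 10. Blood collected at 20 weeks of age. Plasma SM measured by a previously reported method. ALT and AST read on an automated biochemical analyzer.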

Mus musculus [9] = assay: Anti-atherosclerotic activity in apoE knockout mouse fed with western-type diet assessed as reduction in liver SMS activity at 40 mg/kg/day, ig for 7 weeks relative to control; assay type: functional; parameters: scale not given: the % may be the effect or the level left
Outline: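 ApoE KO mice on Western-type diet, dosed by gavage at 12.5 or 40 mg/kg/day for 7 weeks, n = 10. Liver homogenized at 200 mg/ml in 50 mM Tris-HCl pH 7.4, 1 mM EDTA, 250 mM sucrose. C6-NBD-ceramide and DMPC added, incubated at 37 °C, quenched with ethanol. Product read by TLC or HPLC, relative to vehicle.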

Mus musculus [10] = assay: Anti-atherosclerotic activity in ig dosed apoE knockout mouse fed with western-type diet assessed as reduction in plasma sphingomyelin level; assay type: functional, organism-based; outline: as §5
Mus musculus [11] = assay: Anti-atherosclerotic activity in apoE knockout mouse fed with western-type diet assessed as reduction in plasma SM level at 12.5 mg/kg/day, ig for 7 weeks relative to control; assay type: functional; parameters: scale not given: the % may be the effect or the level left; outline: as §5
Mus musculus [12] = assay: Anti-atherosclerotic activity in apoE knockout mouse fed with western-type diet assessed as reduction in lymphocyte count at 40 mg/kg/day, ig for 7 weeks by flow cytometric analysis relative to control; assay type: functional; parameters: scale not given: the % may be the effect or the level left
Outline: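 ApoE KO mice started at 8 weeks old on Western-type diet for 6 weeks. Then dosed by gavage daily with vehicle, 12.5 or 40 mg/kg for 7 weeks with the diet continued, 10 mice per group. Blood single-cell suspensions stained with antibodies in PBS and analysed by flow cytometry. Mean ± SD, n = 5.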

Mus musculus [13] = assay: Anti-atherosclerotic activity in apoE knockout mouse fed with western-type diet assessed as reduction in lesions in whole aorta at 12.5 to 40 mg/kg/day, ig for 7 weeks by oil-red O staining-based assay relative to control; assay type: functional, organism-based
Outline: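 ApoE KO mice fed Western-type diet, then given 12.5 or 40 mg/kg/day by gavage in 30% PEG-400/10% DMSO/0.9% NaCl for 7 weeks. Aortic root: H&E-stained 4 µm sections, mean lesion area from 6 sections per animal. Whole aorta: en face Oil Red O staining, percentage of area stained. Compared with vehicle, n = 10.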

Mus musculus [14] = assay: Anti-atherosclerotic activity in apoE knockout mouse fed with western-type diet assessed as reduction in macrophage content at 40 mg/kg/day, ig for 7 weeks by immunostaining assay relative to control; assay type: functional; parameters: scale not given: the % may be the effect or the level left
Outline: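 ApoE KO mice on Western-type diet, dosed by gavage at 12.5 or 40 mg/kg/day for 7 weeks. Aortic root sections 4 µm thick immunostained with MOMA-2: primary antibody 1 h at room temperature, biotinylated secondary, HRP-streptavidin, DAB, hematoxylin counterstain. Stained area quantified and expressed relative to vehicle.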

- inhibition [1]: Dose-dependent effect
- IC50 [2]: 0.091 µM
- inhibition [3]: Dose-dependent effect
- IC50 [4]: 134 µM
- AUC(0-inf) [5]: 6790 ng·h/mL
- Tmax [6]: 4.8 min
- Vd/F [7]: 26.5 L
Compound: CCc1ccccc1COc1ccccc1C(=O)Nc1cccnc1
- Activity (Mus musculus [8]): Non-Toxic
- Activity (Mus musculus [9]): 39%
- Activity (Mus musculus [10]): Dose-dependent effect
- Activity (Mus musculus [11]): 25%
- Activity (Mus musculus [12]): 24%
- Activity (Mus musculus [13]): Dose-dependent effect
- Activity (Mus musculus [14]): 55%
